The record followed here is ChEMBL document CHEMBL4014343 (J Med Chem, 2017).

Each structure is given as a SMILES string. Converted amounts (≈) assume the structure as drawn. The source made the active and inactive calls. The calls are words filed in the database; no cut-off is given here.

Series [1] concerns the target T1, Glycogen synthase kinase-3 beta (Homo sapiens, UniProt P49841). In words: Inhibition of human N-terminal GST/His6-tagged GSK3beta (M1 to T420 residues) expressed in baculovirus infected sf9 cells using RBER-IRStide as substrate by filter binding assay.
The target in series [2] is Cyclin-dependent kinase 5/CDK5 activator 1 (Homo sapiens, UniProt Q00535). In words: Inhibition of recombinant human N-terminal GST-tagged CDK5 (M1 to P292 residues)/p35NCK (M1 to R307 residues) expressed in baculovirus infected sf9 cells using RB-CTF as substrate by filter binding assay.
For series [3], the target named is T2, Cyclin-dependent kinase 2/cyclin E1 (Homo sapiens, UniProt P24941). Put plainly: Inhibition of CDK2/CyclinE (unknown origin).
The target of series [4] is T1, Glycogen synthase kinase-3 beta. Put plainly: Inhibition of recombinant GSK3beta (unknown origin) after 10 mins in presence of [gamma32P]ATP by beta counting method. In outline:
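Recombinant kinase with 0.4 μCi [γ-32P]ATP per vial, 10 min at 30 °C; spotted on P81 paper, washed in 0.75% phosphoric acid, counted by β-scintillation. IC50 by linear regression versus solvent control; duplicates, ≥3 independent experiments.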

Series [5] deals with T3, CDK2/Cyclin A2 (Homo sapiens, UniProt P24941). Put plainly: Inhibition of full length human C-terminal His6-tagged CDK2/N-terminal GST-tagged CyclinA expressed in baculovirus infected sf21 cells after 10 mins in presence of [gamma32P]ATP by beta counting method.
The target in series [6] is T4, Insulin-like growth factor 1 receptor (Homo sapiens, UniProt P08069). In words: Inhibition of IGF1R (unknown origin).
Series [7] concerns the target T3, CDK2/Cyclin A2. In words: Inhibition of CDK2/CyclinA (unknown origin).
Series [8] deals with T2, Cyclin-dependent kinase 2/cyclin E1. In words: Inhibition of full length human C-terminal His6-tagged CDK2/N-terminal GST-tagged CyclinE expressed in baculovirus infected sf21 cells after 10 mins in presence of [gamma32P]ATP by beta counting method.
The subject of series [9] is MCF7. Put plainly: Antiproliferative activity against human MCF7 cells after 3 days by SRB assay. It is filed as functional, cell-based.
In series [10] the target is Cyclin-dependent kinase 4/cyclin D1 (Homo sapiens, UniProt P11802). In words: Inhibition of CDK4/Cyclin D1 (unknown origin).
In series [11] the target is T5, Aurora kinase C (Homo sapiens) (UniProt Q9UQB9).
T5 sequence (whole entry): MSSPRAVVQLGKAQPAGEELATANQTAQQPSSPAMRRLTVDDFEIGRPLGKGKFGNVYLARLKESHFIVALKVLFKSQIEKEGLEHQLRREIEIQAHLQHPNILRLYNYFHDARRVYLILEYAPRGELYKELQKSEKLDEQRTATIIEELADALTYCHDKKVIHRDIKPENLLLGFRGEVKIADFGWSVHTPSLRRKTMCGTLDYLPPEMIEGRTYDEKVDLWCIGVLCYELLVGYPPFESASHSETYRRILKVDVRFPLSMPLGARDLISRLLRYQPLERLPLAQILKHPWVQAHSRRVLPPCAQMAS
In words: Inhibition of human N-terminal GST-tagged Aurora B (M1 to S27 residues) expressed in sf9 cells at 1 uM using CDC25C-derived peptide as substrate by filter binding assay. In outline:
(§1)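 Single-point profiling at 1 μM in a 22-kinase panel, performed externally by ProQinase; activity read as residual percent of control.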

The target in series [12] is Cyclin-dependent kinase 4/cyclin D1 (Homo sapiens) (UniProt P11802+P24385). Put plainly: Inhibition of recombinant human N-terminal GST-tagged CDK4 (S4 to E303 residues)/Cyclin D1 (Q4 to I295 residues) expressed in sf9 cells at 1 uM using RB-CTF as substrate by filter binding assay. In outline: as §1
In series [13] the target is Cyclin-dependent kinase 2/cyclin E1 (Homo sapiens) (UniProt P24864+P24941). Put plainly: Inhibition of recombinant human N-terminal GST-tagged CDK2 (M1 to L298 residues)/Cyclin E1 (M1 to A395 residues) expressed in sf9 cells at 1 uM using RB-CTF as substrate by filter binding assay. A digest of the protocol:
as §1

For series [14], the target named is Fibroblast growth factor receptor 1 (Homo sapiens) (UniProt P11362). In words: Inhibition of human N-terminal GST/His6-tagged FGFR1 (G400 to R820 residues) expressed in baculovirus infected sf9 cells at 1 uM using Poly(Glu,Tyr)4:1 as substrate by filter binding assay. In outline: as §1
In series [15] the target is CDK2/Cyclin A2 (Homo sapiens) (UniProt P24941+P20248). In words: Inhibition of recombinant human N-terminal GST-tagged CDK2 (M1 to L298 residues)/Cyclin A2 (M1 to L432 residues) expressed in baculovirus infected sf9 cells at 1 uM using Histone H1 as substrate by filter binding assay. In outline:
as §1

The target in series [16] is Cyclin-dependent kinase 1/cyclin B1 (Homo sapiens) (UniProt P06493+P14635). Put plainly: Inhibition of recombinant human N-terminal GST/His6-tagged CDK1 (M1 to M297 residues)/Cyclin B1 (M1 to V433 residues) expressed in sf9 cells at 1 uM using RB-CTF as substrate by filter binding assay. In outline: as §1
A short description of series [17]: Solubility of the compound in water by spectrophotometric method. It is filed as physicochemical. In outline: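 Ethanol standard solutions define absorbance maxima; aqueous solubility then quantified spectrophotometrically at that maximum by calibration.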
Series [18] has as its target Aurora kinase B (Homo sapiens) (UniProt Q96GD4). In words: Inhibition of human N-terminal GST/His6-tagged Aurora B (A2 to A344 residues) expressed in sf9 cells at 1 uM using tetra(LRRLSLG) as substrate by filter binding assay. In outline:
as §1

The next series has as its target CDK6/cyclin D3 (Homo sapiens, UniProt Q00534). In words: Inhibition of full length human N-terminal His6-tagged CDK6/N-terminal GST-tagged CyclinD3 expressed in sf21 cells after 10 mins in presence of [gamma32P]ATP by beta counting method.
The target of series [19] is Cyclin-dependent kinase 1/cyclin B1 (Homo sapiens, UniProt P06493). In words: Inhibition of full length human C-terminal His6-tagged CDK1/N-terminal GST-tagged CyclinB expressed in baculovirus infected sf21 cells after 10 mins in presence of [gamma32P]ATP by beta counting method. In kind it is cell-based.
Series [20] deals with Cyclin-dependent kinase 5/CDK5 activator 1 (Homo sapiens) (UniProt Q00535+Q15078). In words: Inhibition of recombinant human N-terminal GST-tagged CDK5 (M1 to P292 residues)/p35NCK (M1 to R307 residues) expressed in baculovirus infected sf9 cells at 1 uM using RB-CTF as substrate by filter binding assay. A digest of the protocol: as §1
The target of series [21] is T6, Aurora kinase A (Homo sapiens) (UniProt O14965).
T6 sequence (whole entry): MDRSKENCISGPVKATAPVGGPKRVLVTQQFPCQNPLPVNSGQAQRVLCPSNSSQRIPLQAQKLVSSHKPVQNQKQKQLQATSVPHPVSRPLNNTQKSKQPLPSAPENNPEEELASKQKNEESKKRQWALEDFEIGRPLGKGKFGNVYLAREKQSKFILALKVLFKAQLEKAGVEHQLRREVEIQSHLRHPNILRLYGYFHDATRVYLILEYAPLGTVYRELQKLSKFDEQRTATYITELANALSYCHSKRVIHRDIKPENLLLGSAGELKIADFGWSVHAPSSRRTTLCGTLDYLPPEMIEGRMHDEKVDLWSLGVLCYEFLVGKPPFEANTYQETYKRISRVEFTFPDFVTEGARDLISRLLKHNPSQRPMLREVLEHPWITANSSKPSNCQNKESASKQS
Put plainly: Inhibition of human N-terminal GST/His6-tagged Aurora A (M1 to S403 residues) expressed in baculovirus infected sf9 cells at 1 uM using tetra(LRRLSLG) as substrate by filter binding assay. In outline:
as §1

Series [22] is described as follows: Antiproliferative activity against human LXFL 529L cells after 3 days by SRB assay. In kind it is functional, cell-based. Particulars: Homo sapiens, LXFL 529L, 72 h.
Series [23] concerns the target T1, Glycogen synthase kinase-3 beta. In words: Inhibition of human N-terminal GST/His6-tagged GSK3beta (M1 to T420 residues) expressed in baculovirus infected sf9 cells at 1 uM using RBER-IRStide as substrate by filter binding assay. In outline:
as §1

Series [24] addresses Serine/threonine-protein kinase Chk2 (Homo sapiens) (UniProt O96017). In words: Inhibition of CHK2 (unknown origin) at 1 uM. In outline: as §1
Series [25] concerns the target T4, Insulin-like growth factor 1 receptor. In words: Inhibition of IGF1R (unknown origin) by ADP-Glo assay. A digest of the protocol:
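Isolated IGF-1R activity measured by luminescent ADP-Glo readout per manufacturer's protocol; IC50 from concentration-response (mean ± deviation reported).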
For orientation: ADP-Glo turns the ADP formed in a reaction into a luminescent signal.

Series [26] shares this target. Put plainly: Inhibition of IGF1R phosphorylation at Tyr1161 residue in human MCF7 cells at 10 uM after 1 hr by Hoechst 33258 staining based immunohistochemical analysis. It is filed as cell-based. In outline: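 MCF7 treated 1 h (test agent 1 μM; PI3K inhibitor 10 μM; 0.1% DMSO mock), fixed in 4% PFA 15 min, permeabilised/blocked, anti-p-IGF-1R Y1161 (1:200) overnight at 4 °C, Alexa 594 secondary 1 h, nuclei with Hoechst 33258 (1 μg/mL).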

For series [27], the system named is MCF7. Put plainly: Growth inhibition of human MCF7 cells incubated for 48 hrs by sulforhodamine B assay. It is filed as functional. The settings on record: MCF7, 48 h. In general terms: In SRB staining, fixed cells bind dye roughly in proportion to their protein.
A further series concerns MDA-MB-231. Put plainly: Growth inhibition of human MDA-MB-231 cells incubated for 48 hrs by sulforhodamine B assay. It is filed as functional. The settings on record: MDA-MB-231, 48 h.
The subject of the next series is BT-549. Put plainly: Growth inhibition of human BT549 cells incubated for 48 hrs by sulforhodamine B assay. Particulars: BT-549, 48 h. In kind it is functional.
The subject of another series is KM12. In words: Growth inhibition of human KM12 cells incubated for 48 hrs by sulforhodamine B assay. It is filed as functional. The settings on record: KM12, 48 h.

As for `CN1CCN(CCO/N=C2/C(=C3/C(=O)Nc4cc(Br)ccc43)Nc3ccccc32)CC1`, the IC50 in series [1] stood at 0.005 µM; in series [2] it was 0.5 µM.
Consider `O=C1Nc2ccccc2/C1=C1/Nc2ccccc2C1=O` [INDIRUBIN], for which the IC50 is 2.2 µM in series [3]; 0.6 µM in [4]; 2.2 µM at CDK2/Cyclin A2 [5]; more than 1000 µM in [6]; 7.5 µM on CDK2/Cyclin A2 [7]; 7.5 µM in [8]. Further, the half-maximal inhibitory concentration (IC50) in the series with MCF7 [9] (Homo sapiens, MCF7, 72 h) is 9.91 µM; in series [10], 12 µM.
Take `O=C1Nc2ccccc2/C1=C1/Nc2ccccc2/C1=N\OCC(O)CO` (stereo not given): the inhibition entry in series [11], in [12], in series [13], in series [14], in series [15] and in series [16] was “Active” each time. Besides, the inhibition result in series [18], in [20], in series [21], in series [23] and in [24] was “Active” throughout. Also, the IC50 in series [4] was found to be 0.11 µM; at CDK2/Cyclin A2 [5], 0.54 µM; in series [8], 0.21 µM; at CDK6/cyclin D3, 0.075 µM; in series [19] it was 1.65 µM; in the series with MCF7 [9] (Homo sapiens, MCF7, 72 h) it was 0.1 µM. In series [22], this compound yielded a 50% inhibitory concentration (IC50) of 0.9 µM. Moreover, the concentration in solution in [17] (solubility) was 2 µg/mL (≈ 5.69 µM).
In series [17], `O=C1Nc2ccccc2/C1=C1/Nc2ccccc2/C1=N\O` gave a solubility of 0.12 µg/mL (≈ 0.433 µM). In addition, the midpoint of inhibition in [25], the IC50, lay at 5.3 µM.
With `O=c1cc(N2CCOCC2)oc2c(-c3ccccc3)cccc12`, in series [26], the inhibition result is “Active”.
In the case of `CN1CCN(CCO/N=C2/C(=C3/C(=O)Nc4ccccc43)Nc3ccccc32)CC1.Cl`, the GI50 in the series on MCF7 [27] turned out to be 0.59 µM; with MDA-MB-231 it was 2.14 µM; with BT-549, 3.19 µM; in the series with KM12, 0.08 µM. This compound also came in with a solubility in [17] of more than 25000 µg/mL. Further, the IC50 was 0.169 µM in [25], 0.85 µM in the series on MCF7 [9] (mcf7) and 1.1 µM in series [22].

Usually IC50 stands for the concentration needed to halve the response being measured. For orientation: solubility means the dissolved amount per volume that the medium holds. Read a high solubility as much dissolved substance. Broadly, the GI50 is the concentration giving 50% growth inhibition. Lower therefore signals more potent growth inhibition.
